The source of these data is PubChem BioAssay AID602232 (The Scripps Research Institute Molecular Screening Center, 2012).

A short description of the assay: increase of myofibrillar ATP hydrolysis – biochemical, absorbance, porcine cardiac myofibrils, powder samples, mechanism study for cardiac RTF activator project (AID 602232). Conditions: phosphate absorbance 660 nm, at 10 µM, hits give high values. In short, it runs like this:
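repeats = five replicate wells per compound | medium = pH 7.0 pCa buffer at half-maximal calcium | schedule = 5 min compound preincubation, then 7 min ATPase reaction, 25 °C | doses = 10 µM single concentration | technique = Fiske-Subbarow colorimetry of released phosphate after TCA stop, 660 nm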

The structures appear in SMILES notation. Values without a mark were called inactive. Calls of active or inactive are those of the source.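 How the source made its calls: active means normalized ATPase activity over 10% above control, with a t-test p below 0.05 against the vehicle group; inactive means the rest.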

As for `Cc1ccc(/C=C2\Oc3c(ccc(O)c3CN3CCN(CCO)CC3)C2=O)cc1`, the normalized ATPase activity was 0.928.

Take `COc1ccccc1NS(=O)(=O)c1cc([N+](=O)[O-])ccc1N/N=C/c1c(C)[nH]c2ccccc12`: the normalized ATPase activity was 1.08.

In the case of `CCN1C(=O)/C(=C/N2CCc3ccccc32)SC1=S`, the normalized ATPase activity was 0.984.

For `S=C(Nc1ccc(N2CCOCC2)cc1)Nc1ccc2nc(-c3ccco3)c(-c3ccco3)nc2c1`, the normalized ATPase activity was 1.06.

As for `CN1CCN(CCCN2c3ccccc3Sc3ccc(C(F)(F)F)cc32)CC1`, the normalized ATPase activity was 0.986.

As for `CCN1C(=O)/C(=C/C=C2/SCCN2C)SC1=S`, the normalized ATPase activity is 1.07.

`COc1ccc(-c2nc3ccc(C4=NNC(=O)CC4C)cc3[nH]2)cc1` (stereo not given): the normalized ATPase activity was 1.05.

Take `CCOC(=O)c1sc(N)c(C#N)c1COC(=O)CNC(=O)c1cc(OC)c(OC)c(OC)c1`: the normalized ATPase activity is 1.11 (active).

Take `CC(C)COCC(CN(Cc1ccccc1)c1ccccc1)N1CCCC1` (stereo not given): the normalized ATPase activity is 1.05.

Regarding `CCN(CC)c1ccc(/C=c2\sc3nc4ccccc4n3c2=O)c(O)c1`, the normalized ATPase activity was 0.988.

As for `CCN(CC)c1ccc(/C=C2\SC(N)=NC2=O)cc1`, the normalized ATPase activity was 0.992.

Regarding `CCOC(=O)c1cc2n(c1N)-c1ccccc1C2=O`, the normalized ATPase activity was 1.03.

For `COc1ccc(OC)c(/C=C2\N=C(c3ccccc3)OC2=O)c1`, the normalized ATPase activity is 1.03.

Turning to `Cc1cccn2c(=O)c(/C=C3\SC(=S)N(CC(C)C)C3=O)c(NCCCOC(C)C)nc12`, the normalized ATPase activity is 1.11 (active).

With `CCCN1CCc2c(sc(NC(=S)NC(=O)c3ccccc3)c2C#N)C1`, the normalized ATPase activity was 0.984.
